From ChEMBL document CHEMBL1124599, “Synthesis and structure-activity relationships of a novel class of 5-lipoxygenase inhibitors. 2-(Phenylmethyl)-4-hydroxy-3,5-dialkylbenzofurans: the development of L-656,224” (J Med Chem, 1989) come the findings set out here.

SMILES strings stand for the structures. pIC50: −log10 of the molar value. A value given as a limit tells only on which side of the number the result lay.

In test [1] the test system is Rattus norvegicus. The test can be described thus: Inhibition of antigen (IgE) induced bronchoconstriction in hyperreactive inbred rats at a dose of 1.5 mg/kg. The class given is functional. A digest of the protocol: (§1)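 Inbred hyperreactive rats receive compound orally 4 h before antigen, as a suspension in 0.4% methocel/0.5% Tween 80 (10 mL/kg). Methysergide (3 μg/kg iv) is given 5 min before ovalbumin aerosol challenge. Respiration is recorded by pneumotachograph. Percent inhibition is reduction in dyspnea duration versus vehicle controls, with Student's t test. ED50 is derived by linear regression.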

The species named for test [2] is Rattus norvegicus. As to the kind of experiment: Inhibition of hyperalgesia response induced by subplantar injection of platelet-activating factor in rat. The test is classed as functional.
For test [3], the system named is Rattus norvegicus. As to the kind of experiment: Inhibition of antigen (IgE) induced bronchoconstriction in hyperreactive inbred rats at a compound dose of 0.5 mg/kg. The class given is functional. A digest of the protocol:
as §1

Test [4] has as its system Rattus norvegicus. As to the kind of experiment: Effect of antigen-induced dyspnea in hyperreactive inbred rats at 0.5 mg/kg of compound concentration. The test is classed as functional. The essentials: as §1
Test [5] deals with Rattus norvegicus. The test can be described thus: Inhibition of antigen (IgE) induced bronchoconstriction in hyperreactive inbred rats at a compound dose of 0.15 mg/kg. The class given is functional. A digest of the protocol: as §1
Test [6] concerns the target T1, Polyunsaturated fatty acid 5-lipoxygenase (Rattus norvegicus, UniProt P12527).
T1 sequence (P12527 whole entry): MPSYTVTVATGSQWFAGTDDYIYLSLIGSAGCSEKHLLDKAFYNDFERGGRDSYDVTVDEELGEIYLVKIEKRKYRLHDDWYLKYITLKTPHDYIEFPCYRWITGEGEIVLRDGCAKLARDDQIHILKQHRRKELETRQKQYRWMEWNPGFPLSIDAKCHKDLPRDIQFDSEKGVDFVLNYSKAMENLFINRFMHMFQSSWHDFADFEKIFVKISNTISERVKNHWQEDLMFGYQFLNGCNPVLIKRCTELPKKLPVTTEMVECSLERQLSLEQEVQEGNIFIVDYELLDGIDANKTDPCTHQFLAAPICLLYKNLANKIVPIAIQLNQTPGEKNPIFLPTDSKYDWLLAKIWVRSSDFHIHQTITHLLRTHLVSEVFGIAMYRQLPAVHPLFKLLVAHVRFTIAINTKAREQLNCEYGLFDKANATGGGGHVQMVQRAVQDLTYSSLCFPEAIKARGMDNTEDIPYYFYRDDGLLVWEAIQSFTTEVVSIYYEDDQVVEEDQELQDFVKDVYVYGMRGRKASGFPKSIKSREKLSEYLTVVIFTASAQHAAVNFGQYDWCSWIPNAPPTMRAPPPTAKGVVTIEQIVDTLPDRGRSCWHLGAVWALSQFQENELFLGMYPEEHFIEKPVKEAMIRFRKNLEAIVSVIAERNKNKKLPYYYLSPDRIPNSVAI
The test can be described thus: Concentration required for 50 % inhibition of arachidonic acid oxidation by rat 5-lipoxygenase. A digest of the protocol: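 Rat PMN leukocyte 10000g supernatant is used as the enzyme. Incubation is run in 25 mM Na+/K+ phosphate pH 7.3 with 1 mM ATP, 0.5 mM CaCl2 and 0.5 mM mercaptoethanol. Inhibitor from DMSO (500-fold stock) is preincubated 2 min at 37°C. [14C]arachidonic acid is added to 10 μM final for 10 min at 37°C. Conversion to 5-HETE and 5,12-diHETEs is read by TLC radioscan. IC50 is derived by linear regression.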

Test [7] addresses T2, Seed linoleate 13S-lipoxygenase-1 (Glycine max, UniProt P08170).
T2 sequence (P08170 whole entry): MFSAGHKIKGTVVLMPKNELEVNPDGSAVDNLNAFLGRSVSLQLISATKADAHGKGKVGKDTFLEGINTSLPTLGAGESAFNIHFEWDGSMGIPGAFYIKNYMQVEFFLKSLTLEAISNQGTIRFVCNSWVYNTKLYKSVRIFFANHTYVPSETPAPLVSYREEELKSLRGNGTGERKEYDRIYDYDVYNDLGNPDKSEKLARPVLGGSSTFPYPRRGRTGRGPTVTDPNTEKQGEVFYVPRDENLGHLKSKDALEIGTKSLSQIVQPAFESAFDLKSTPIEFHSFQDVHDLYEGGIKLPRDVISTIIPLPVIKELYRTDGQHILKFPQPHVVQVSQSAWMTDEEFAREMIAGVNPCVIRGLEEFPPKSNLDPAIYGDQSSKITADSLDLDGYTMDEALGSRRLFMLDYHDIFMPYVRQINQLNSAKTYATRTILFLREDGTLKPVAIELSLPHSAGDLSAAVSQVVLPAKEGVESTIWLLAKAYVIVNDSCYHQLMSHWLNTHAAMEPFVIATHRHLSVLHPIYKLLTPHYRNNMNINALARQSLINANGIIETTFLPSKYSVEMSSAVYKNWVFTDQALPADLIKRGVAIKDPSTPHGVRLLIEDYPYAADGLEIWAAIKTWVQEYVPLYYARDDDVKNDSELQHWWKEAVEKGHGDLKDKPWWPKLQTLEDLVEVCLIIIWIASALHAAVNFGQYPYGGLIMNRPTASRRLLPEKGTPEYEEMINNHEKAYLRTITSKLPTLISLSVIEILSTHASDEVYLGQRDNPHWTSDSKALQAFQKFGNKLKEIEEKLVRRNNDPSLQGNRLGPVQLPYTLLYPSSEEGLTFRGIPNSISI
As to the kind of experiment: Inhibitory activity towards soybean lipoxygenase.

In test [8] the test system is Saimiri sciureus. As to the kind of experiment: Inhibition of increase in pulmonary resistance and decrease in dynamic compliance of ascaris antigen-induced bronchoconstriction in squirrel monkeys at 0.25 mg/kg compound concentration.
Test [9] deals with T3, Polyunsaturated fatty acid 5-lipoxygenase (Homo sapiens, UniProt P09917).
T3 sequence (P09917 whole entry): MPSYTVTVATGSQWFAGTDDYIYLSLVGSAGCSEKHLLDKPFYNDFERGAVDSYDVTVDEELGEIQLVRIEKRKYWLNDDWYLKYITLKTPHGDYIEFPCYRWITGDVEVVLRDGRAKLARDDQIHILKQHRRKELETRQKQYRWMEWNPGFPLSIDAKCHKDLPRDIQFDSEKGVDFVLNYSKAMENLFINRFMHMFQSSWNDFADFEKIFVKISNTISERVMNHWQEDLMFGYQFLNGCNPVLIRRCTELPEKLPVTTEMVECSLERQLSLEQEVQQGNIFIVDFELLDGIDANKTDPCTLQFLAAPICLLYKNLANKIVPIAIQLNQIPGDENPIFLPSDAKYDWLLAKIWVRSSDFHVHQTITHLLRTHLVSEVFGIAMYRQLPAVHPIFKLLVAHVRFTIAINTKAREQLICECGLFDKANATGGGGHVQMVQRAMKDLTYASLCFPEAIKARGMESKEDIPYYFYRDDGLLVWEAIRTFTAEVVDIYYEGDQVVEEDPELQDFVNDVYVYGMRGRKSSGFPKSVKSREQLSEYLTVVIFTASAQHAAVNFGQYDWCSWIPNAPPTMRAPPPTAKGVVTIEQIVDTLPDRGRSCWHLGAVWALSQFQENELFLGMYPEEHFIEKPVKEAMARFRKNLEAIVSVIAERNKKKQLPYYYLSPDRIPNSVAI
The test can be described thus: Concentration required for 50 % inhibition of leukotriene B4 production in human PMN compared with controls in the absence of compound. The test is classed as functional. The essentials: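 Human PMN are isolated from citrated venous blood by dextran sedimentation, Ficoll-Hypaque and NH4Cl lysis. Cells (5×10^5/mL in HHBSS) are warmed 10 min at 37°C and given compound in DMSO for 2 min. They are stimulated with A23187 (10 μM) for 5 min and stopped with methanol. LTB4 is measured by radioimmunoassay.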

Test [10] has as its system Rattus norvegicus. As to the kind of experiment: Effect of antigen-induced dyspnea in hyperreactive inbred rats at 1.5 mg/kg of compound concentration. The class given is functional. The essentials: as §1
Test [11] relates to Rattus norvegicus. As to the kind of experiment: Inhibition of antigen (IgE) induced bronchoconstriction in hyperreactive inbred rats at a compound dose of 5.0 mg/kg. The class given is functional. The essentials:
as §1

Test [12] concerns Rattus norvegicus. The test can be described thus: Inhibition of antigen (IgE) induced bronchoconstriction in hyperreactive inbred rats at a compound dose of 1.5 mg/kg. The test is classed as functional. The essentials: as §1

The compound `CCCc1cc(Cl)c2oc(Cc3ccc(OC)cc3)c(C)c2c1O` registered an inhibition in vivo at 1.5 mg/kg in test [1] of 56%. In test [2], this compound came in with an AD100 of 1.5 mg/kg. Also, the inhibition in vivo at 0.5 mg/kg in test [3] was found to be 48%. For the same compound, the median effective dose (ED50) in test [4] is 0.7 mg/kg. In test [5], this compound registered an inhibition in vivo at 0.15 mg/kg of 36%. The negative-log IC50 (pIC50) is 7.44 in test [6] and 4.52 in test [7]. The same compound displayed an inhibition in vivo at 0.25 mg/kg in test [8] greater than 85%.

With `CCCc1ccc2oc(Cc3ccc(OC)cc3)c(C)c2c1O`, the pIC50 in [9] is 7.51; in [6] it was 6.89. Besides, the inhibition in vivo at 1.5 mg/kg in [1] was found to be 64%. Testing at 0.5 mg/kg in [3] gave an inhibition in vivo of 55%. In [10], this compound yielded a median effective dose (ED50) of less than 0.5 mg/kg. Moreover, the inhibition in vivo at 5 mg/kg in [11] turned out to be 66%.

On to `COc1ccc(Cc2oc3c(Cl)cc(C)c(O)c3c2C)cc1`, for which the negative logarithm of the IC50 (pIC50) in [9] is 7.34.

In the case of `COc1ccc(Cc2oc3c(Cl)cc(CCCO)c(O)c3c2C)cc1`, the pIC50 in test [9] is 7.12; in test [6], 6.79. Testing at 0.5 mg/kg in [3] gave an inhibition in vivo of 58%. Testing at 0.15 mg/kg in test [5] gave an inhibition in vivo of 39%.

On to `CCCc1cc(C)c2oc(Cc3ccc(OC)cc3)c(C)c2c1O`, for which the negative-log IC50 (pIC50) in [9] was 7.92; in test [6], 6.85. Moreover, at 1.5 mg/kg the inhibition in vivo in test [12] was 49%. For the same compound, the inhibition in vivo at 5 mg/kg in test [11] was determined as 55%.

In [9], `CCOCc1cc(Cl)c2oc(Cc3ccc(OC)cc3)c(C)c2c1O` gave a pIC50 of 6.54.

`CCCc1cc(Cl)c2oc(Cc3ccc(OCC(=O)O)cc3)c(C)c2c1O` had a pIC50 in test [9] of 6.98. In [1], this compound came in with an inhibition in vivo at 1.5 mg/kg of 28%.

For `COc1ccc(Cc2oc3cccc(O)c3c2C)cc1`, the figures for the pIC50 in test [9] and in test [6] were 6.24 and 5.69, respectively.

For `CCCc1cc(Cl)c2oc(Cc3ccc(Cl)cc3)c(C)c2c1O`, the pIC50 in test [9] is 7.59.

For `CCCc1cc(Cl)c2oc(Cc3ccccc3)c(C)c2c1O`, in test [9], the pIC50 is 7.52.

In test [9], `CCCc1cc(Cl)c2oc(Cc3ccc(OC)cc3OC)c(C)c2c1O` gave a pIC50 of 7.89.

For `CCCc1cc(Cl)c2oc(Cc3ccc(OC)cc3)c(CCC)c2c1O`, the pIC50 in [9] is 7.70.

The compound `COc1ccc(Cc2oc3c(Cl)cc(CCC(=O)O)c(O)c3c2C)cc1` showed a pIC50 in [9] of 5.67. The compound further came in with an inhibition in vivo at 1.5 mg/kg in test [1] of 11%.

In test [9], `C=CCc1cc(Cl)c2oc(Cc3ccc(OC)cc3)c(C)c2c1O` showed a negative-log IC50 (pIC50) of 7.70.

In test [9], `COc1ccc(Cc2oc3c(Cl)cc(C(C)(C)C)c(O)c3c2C)cc1` had a pIC50 of 7.00. In [1], this compound had an inhibition in vivo at 1.5 mg/kg of 32%.

Consider `CCCc1cc(F)c2oc(Cc3ccc(OC)cc3)c(C)c2c1O`, for which the pIC50 in test [9] is 8.15; in test [6] it was 6.89.

In the case of `COc1ccc(Cc2oc3c(Cl)ccc(O)c3c2C)cc1`, the negative-log IC50 (pIC50) in test [9] is 6.42; in [6] it was 5.70.

Take `COc1ccc(Cc2oc3c(Cl)cc(Cl)c(O)c3c2C)cc1`: in test [9], the pIC50 was 6.07.

By inhibition in vivo is commonly meant the share of the control response that was lost under treatment. Broadly, the ED50 is the dose at which the effect has come halfway, by size or by number of responders. The pIC50 is the negative decadic logarithm of the IC50, by convention in mol/L.
